Drawing on ChEMBL document CHEMBL3286295, “Discovery of HDAC inhibitors with potent activity against multiple malaria parasite life cycle stages” (Eur J Med Chem, 2014), this text covers selectivity ratio and IC50 for two compounds.

The term IC50 denotes the concentration that gives 50% inhibition.

The nature of series [1]: Selectivity index, ratio of IC50 for mouse RAW cells to IC50 for Plasmodium falciparum. The format is toxicity, cell-based. The following applies: read-out: Ratio IC50.
The subject of the next series is RAW. The series can be described thus: Cytotoxicity against mouse RAW cells by MTT assay. It counts as cell-based.
A short description of series [2]: Selectivity index, ratio of IC50 for human mammalian cells to IC50 for Plasmodium falciparum. Conditions: mammalian cells (cell line not named), read-out: Ratio IC50. The format is toxicity. The method in brief:
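Ratio of HepG2 IC50 to P. falciparum 3D7 IC50. HepG2 toxicity assay: uninfected HepG2-A16-CD81EGFP cells treated as in the liver-stage assay, with medium instead of sporozoites, for 48 h. ATP measured by luminescence vs DMSO-treated cells. IC50 by four-parameter regression.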

Series [3] can be described thus: Cytotoxicity against human mammalian cells after 72 to 96 hrs by MTT assay. The format is cell-based.
In a further series the test system is Plasmodium falciparum. The series is described as follows: Antimalarial activity against Plasmodium falciparum infected in human erythrocytes after 72 hrs. It counts as functional, organism-based.
The subject of the next series is Plasmodium berghei. The series is described as follows: microbe, parasite or virus in culture. It counts as functional, organism-based. Conditions: HepG2.

Take `Nc1cccc(-c2csc(NC(=O)CCCCCCC(=O)NO)n2)c1`: the selectivity ratio in series [1] turned out to be 333. For the same compound, in the series with RAW, inhibition was half-maximal at 0.6 µM (IC50).
For `CCCCc1nc2cc(/C=C/C(=O)NO)ccc2n1CCN(CC)CC` [PRACINOSTAT], in series [2], the selectivity ratio was greater than 4. Further, the IC50 in series [3] is greater than 0.8 µM; in the series on Plasmodium falciparum, 0.08 µM; in the series on Plasmodium berghei, 0.15 µM.
